Source: ChEMBL document CHEMBL1124010, “Synthesis and pharmacology of trans-4-n-propyl-3,4,4a,10b-tetrahydro-2H,5H-1-benzopyrano[4,3-b ]-1,4-oxazin-7- and -9-ols: the significance of nitrogen pKa values for central dopamine receptor activation” (J Med Chem, 1988)
Active and inactive are the calls of the source. The calls are words filed in the database; no cut-off is given here.

How the values were obtained:
Rattus norvegicus [1] = test: In Vivo effect on concentration of HVA in rat striatum at 1 umol/kg; type: functional
Rattus norvegicus [2] = test: In Vivo effect on concentration of DOPAC in rat striatum at 1 umol/kg; type: functional
[3] = Ionization constant in presence of nitrogen; type: physicochemical; settings: read-out: pKa1
Method in brief: (§1)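 pKa was determined by the Albert and Serjeant method, as the mean of three to four determinations.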

[4] = Partition coefficient in octanol-buffer at a pH 7.4; type: physicochemical
Method in brief: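 Distribution between 1-octanol and Na⁺/K⁺-phosphate buffer at pH 7.4, each phase presaturated with the other. Tubes were shaken closed and phases separated by centrifugation. Concentrations were measured by HPLC (C18) with electrochemical detection.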

[5] = Ionization constant in presence of hydroxyl; type: physicochemical; settings: read-out: pKa2; method in brief: as §1
[6] = target: Dopamine D2 receptor (Bos taurus); test: Potency to displace the specific in vitro binding of [3H]N-0437 to calf striatal membrane
Rattus norvegicus [7] = test: In Vivo effect on concentration of HVA in rat striatum at dose of 10 umol/kg administered intraperitoneally; type: functional
Method in brief: (§2)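 Female Wistar-derived rats (180–220 g) were given drug ip in saline and killed by cervical dislocation 1 h later. Striata were frozen and homogenized in 0.1 M perchloric acid, then centrifuged (3000g, 7 °C, 15 min). DOPAC and HVA were purified on Sephadex G10, separated by RP18 HPLC with electrochemical detection, and expressed as % of control.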

Rattus norvegicus [8] = test: In Vivo effect of agonist on the induction of stereotypy (continuous sniffing behavior in rat) at 10 umol/kg; Inactive; type: functional, organism-based
D(2) dopamine receptor = D(2) dopamine receptor (Rattus norvegicus, UniProt P61169); test: Potency to displace the specific in vitro binding of [3H]DP-5,6-ADTN to rat striatal membrane; set-up: species or system Striatum
Method in brief: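 Homogenized, washed rat striatal membranes were incubated with [³H]-DP-5,6-ADTN. Nonspecific binding was defined with 10⁻⁶ M (+)-butaclamol. Competitor was tested over 10⁻¹¹–10⁻⁴ M, in triplicate.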

Rattus norvegicus [9] = test: In Vivo effect on concentration of DOPAC in rat striatum at dose of 10 umol/kg administered intraperitoneally; type: functional; method in brief: as §2
Rattus norvegicus [10] = test: In vivo effect on concentration of DOPAC in rat striatum at dose of 10 umol/kg administered intraperitoneally; type: functional; method in brief: as §2
Rattus norvegicus [11] = test: In Vivo effect of agonist on the induction of stereotypy (continuous sniffing behavior in rat) at 10 umol/kg
Rattus norvegicus [12] = test: In Vivo effect of agonist on the induction of stereotypy (continuous sniffing behavior in rat) ED50
Rattus norvegicus [13] = test: In Vivo effect on concentration of HVA in rat striatum at dose of 0.4 umol/kg administered intraperitoneally; type: functional
Rattus norvegicus [14] = test: In Vivo effect on concentration of DOPAC in rat striatum at dose of 0.4 umol/kg administered intraperitoneally; type: functional
Rattus norvegicus [15] = test: In Vivo effect of agonist on the induction of stereotypy (continuous sniffing behavior in rat) at 0.4 umol/kg; type: functional

Sequence of D(2) dopamine receptor (P61169 whole entry): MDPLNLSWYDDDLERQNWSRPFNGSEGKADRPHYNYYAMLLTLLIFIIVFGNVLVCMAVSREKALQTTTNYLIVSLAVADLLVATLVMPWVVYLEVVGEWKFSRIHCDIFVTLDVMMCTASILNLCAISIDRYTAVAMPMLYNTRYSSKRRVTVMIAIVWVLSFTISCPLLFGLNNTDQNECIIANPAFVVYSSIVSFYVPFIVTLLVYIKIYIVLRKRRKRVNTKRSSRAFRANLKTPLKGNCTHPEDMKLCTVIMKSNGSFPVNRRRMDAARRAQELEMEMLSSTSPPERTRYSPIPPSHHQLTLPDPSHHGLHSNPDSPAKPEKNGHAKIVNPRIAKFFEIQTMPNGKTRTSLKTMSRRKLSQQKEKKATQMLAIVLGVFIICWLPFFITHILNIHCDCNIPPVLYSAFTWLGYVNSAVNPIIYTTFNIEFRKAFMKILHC

Compound | pKa [3] | logD [4] | pKa [5] | Control (Rattus norvegicus [7]) | IC50 (D(2) dopamine receptor) | also measured
CCCN(CCC)C1CCc2ccc(O)cc2C1 (stereo not given) | 9.4 | 1.45 | 10.7 |  |  | Control (Rattus norvegicus [1]): 56%; Control (Rattus norvegicus [2]): 72%
CCCN1CCO[C@@H]2c3cccc(O)c3OC[C@H]21 | 5.8 | 1.93 | 10.2 | 110% | 2920 nM | IC50 [6]: 8900 nM; ED50 (Rattus norvegicus [8]): inactive; Control (Rattus norvegicus [9]): 108%
CCCN(CCC)C1CCc2c(O)cccc2C1 (stereo not given) [5-OH-DPAT] | 9.4 | 1.53 | 10.9 |  |  | Control (Rattus norvegicus [1]): 60%; Control (Rattus norvegicus [2]): 73%
CCCN1CCO[C@@H]2c3cc(O)ccc3OC[C@H]21 | 6.1 | 1.97 | 10.3 | 100% | 3070 nM | Control (Rattus norvegicus [10]): 100%; ED50 (Rattus norvegicus [8]): inactive
CN1CCc2cccc3c2[C@H]1Cc1ccc(O)c(O)c1-3 [APOMORPHINE] |  |  |  | 40% |  | ED50 (Rattus norvegicus [11]): 2.3 µmol/kg; Control (Rattus norvegicus [9]): 48%
CCCN(CCC)C1COc2ccc(O)cc2C1 (stereo not given) | 8.1 | 2.39 | 9.6 |  |  | 
CCCN(CCC)C1COc2c(O)cccc2C1 (stereo not given) | 8.2 | 2.44 | 9.9 |  | 4 nM | 
CCCN1CCO[C@@H]2c3cc(O)ccc3CC[C@H]21 [NAXAGOLIDE] | 7.5 | 2.09 | 10.9 |  | 3 nM | ED50 (Rattus norvegicus [12]): 0.5 µmol/kg; Control (Rattus norvegicus [13]): 44%; Control (Rattus norvegicus [14]): 67%
CCCN1CCO[C@@H]2c3cccc(O)c3CC[C@H]21 | 7.4 | 2.22 | 10.5 |  | 75 nM | IC50 [6]: 24 nM; ED50 (Rattus norvegicus [15]): 7.5 mg/kg; Control (Rattus norvegicus [13]): 86%; Control (Rattus norvegicus [14]): 101%
